Only some compounds are listed: those with a hit (about 4.3% of all), similar ones and a draw of the others.
ALR inh = inhibitors of human ALR sulfhydryl oxidase, primary screen, biochemical, H2O2 detection, HRP-luminol luminescence, single point; purified ALR, DTT oxidation; FAD-linked sulfhydryl oxidase ALR (Homo sapiens), P55789; AID 485317, 2010; inhibition, % (concentration not given with the values); actives 3.8% (n = 290,000);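 active = mean replicate inhibition above about 79%, with every replicate also reaching it, limit read from the data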
Target sequence (P55789 whole entry, looked up): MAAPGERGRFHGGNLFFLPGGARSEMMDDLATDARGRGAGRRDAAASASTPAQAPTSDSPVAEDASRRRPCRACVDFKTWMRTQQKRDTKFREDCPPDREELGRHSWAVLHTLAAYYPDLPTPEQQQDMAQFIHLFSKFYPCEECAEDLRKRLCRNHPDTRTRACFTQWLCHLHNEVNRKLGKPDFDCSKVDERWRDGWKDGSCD
Rtt109 HAT inh = inhibitors of C. albicans Rtt109/Vps75 HAT, primary screen, biochemical, ThioGlo CoA-SH fluorescence, plate reader; purified Rtt109/Vps75, 4 h; inhibition, % at 34.9 µM; actives 0.16% (n = 330,000); AID 540336, 2011;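 active = inhibition of at least 50% in every replicate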
Target sequence (Q5AAJ8 whole entry, looked up): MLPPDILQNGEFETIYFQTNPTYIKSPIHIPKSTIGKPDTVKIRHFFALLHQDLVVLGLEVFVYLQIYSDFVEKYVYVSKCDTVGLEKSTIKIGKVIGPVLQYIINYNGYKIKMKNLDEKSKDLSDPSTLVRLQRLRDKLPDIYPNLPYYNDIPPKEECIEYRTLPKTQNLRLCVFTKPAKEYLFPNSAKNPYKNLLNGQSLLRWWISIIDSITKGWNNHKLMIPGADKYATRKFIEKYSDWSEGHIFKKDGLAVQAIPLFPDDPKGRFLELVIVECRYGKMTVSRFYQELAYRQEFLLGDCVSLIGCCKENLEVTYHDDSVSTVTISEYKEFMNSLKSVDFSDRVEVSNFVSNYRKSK
DYRK1A inh = rat Dyrk1A kinase inhibitors, primary screen, biochemical, single point, plate reader. ADP-Glo luminescence, NFATc1 peptide. inhibition, % at 12.5 µM. actives 0.43% (n = 310,000). AID 504441, 2011; in the data active = inhibition above about 50%;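 note: plate controls were vehicle with enzyme for no effect and no enzyme for full effect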
CAL PDZ FP-1 = CAL PDZ peptide-binding inhibitors, primary screen, biochemical, fluorescence polarization, Cer-tagged CAL PDZ, HTS; Golgi-associated PDZ and coiled-coil motif-containing protein (Homo sapiens), Q9HD26; purified CAL PDZ, TMR-peptide fluorescence polarization, 1 h; inhibition, % at 20 µM; actives 0.02% (n = 330,000); AID 504414, 2011;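 active = highest replicate inhibition of at least 40%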;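 note: plate controls were DMSO neutral control wells for no effect and unlabeled competitor peptide control wells for full effect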
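Control set: unlabelled peptide and DMSO controls / Material: purified CerCALP PDZ construct / Timing: 1 h incubation at room temperature before polarization reading / Doses: 20 µM, one dose / Detection: fluorescence polarization (mP)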
CAL PDZ FP-2 = untagged CAL PDZ binding inhibitors, primary screen, biochemical, fluorescence polarization, HTS; Golgi-associated PDZ and coiled-coil motif-containing protein (Homo sapiens), Q9HD26; purified CAL PDZ, TMR-peptide fluorescence polarization, 1 h; inhibition, % at 24.9 µM; actives 0.92% (n = 300,000);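 active = mean inhibition of at least 30% with at least half of replicates also reaching 30%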;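 note: 0% = DMSO neutral control and 100% = excess unlabeled competitor peptide PRC23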
The depositor's hits bear a star; ? = inconclusive; . = no result given.

SMILES	ALR inh	Rtt109 HAT inh	DYRK1A inh	CAL PDZ FP-1	CAL PDZ FP-2
CC(=O)N1CCN(c2ccc(NCc3ccco3)cc2)CC1	99*	2	5	1	0
COc1nc(Cl)cn(-c2ccc(C)cc2)c1=O	-5	6	-9	0	-3
Nc1nc(NCCOCCO)nc(NCC2CCCO2)c1[N+](=O)[O-] (stereo not drawn)	-5	-5	-3	0	-3
CCc1ccccc1NC(=S)N(CCCN(C)C)Cc1cc2cc3c(cc2[nH]c1=O)OCO3	3	3	-3	0	-3
CC(C)NC(=O)CN1CCC(c2nc3ccccc3[nH]2)CC1	-5	-5	-6	-1	-1
COCCn1c(SCC(=O)Nc2sccc2C(N)=O)nnc1-c1ccncc1	.	-1	.	1	0
CC(C)C[C@@H](CNCC(=O)[C@H](CC(C)C)NC(=O)c1[nH]cnc1C(=O)N[C@H](CN)CC(C)C)NC(=O)c1nc[nH]c1C(=O)N[C@@H](CC(=O)O)C(=O)O	.	-1	-4	0	0
Cc1[nH]c2ccccc2c1C(=O)CN1CCN(c2ccc(Cl)cc2)CC1	.	0	0	-1	-6
COc1ccc(N2CCN(C(=O)CNC(=O)Cc3ccccc3)CC2)cc1	79*	53*	8	-1	-2
COc1cc(/C=C(/NC(C)=O)C(=O)O)cc(Cl)c1OCc1ccc(Br)cc1	95*	4	-2	-4	-5
O=c1cc(-c2ccccc2)nc2n1Cc1ccccc1-2	0	-44	21	-1	-3
c1ccc2c(Nc3ccc(N4CCOCC4)cc3)nc(N3CCOCC3)nc2c1	92*	4	3	1	1
COc1ccc(Nc2ccnc(Nc3ccc(OC)cc3)n2)cc1	98*	-2	11	0	-3
O=[n+]1cc(-c2ccc(Cl)cc2)n([O-])c2c1CCCCC2	-114	13	2	-2	-2
O=C1CSC2=NCN(c3ccc4c(c3)OCO4)CN12	2	6	31	8	-4
Nc1nc(CSCc2ccccc2)nc(N2CCOCC2)n1	-1	2	8	-1	-3
COc1ccccc1Nc1nc(N)nc(CSc2ncccn2)n1	-5	2	1	-1	69*
CC(C)NC(=O)NC(=O)COC(=O)c1ccccc1Oc1ccccc1	-3	3	2	.	76*
COC(=O)c1ccc2c(c1)C(C)(C)C(/C=C/c1ccccc1O)=[N+]2C	87*	1	5	.	-30
CSCC[C@H](NC(=O)N1CCn2c1nc1ccccc12)C(=O)NCc1ccco1	96*	8	-7	-1	3
COC(=O)c1cc(S(=O)(=O)N2CCCCCC2)cn1C	1	-2	0	-1	-1
CCNc1nc(NCC)n2c(SCC(=O)Nc3ccc(NC(C)=O)cc3)nnc2n1	98*	5	-4	-1	-3
CC(=O)Nc1ccc(C(=O)OCC(=O)NCc2ccccc2)cc1	2	8	-2	.	2
COC(=O)c1ccccc1NC(=O)C1CCN(C(=O)c2cc(OC)cc(OC)c2)CC1	-8	10	-3	-1	115*
CC1CN(c2ccccc2)NC1=O (stereo not drawn)	99*	-6	.	0	14
SMILES	ALR inh	Rtt109 HAT inh	DYRK1A inh	CAL PDZ FP-1	CAL PDZ FP-2
N#Cc1cccc(S(=O)(=O)Nc2c(NC3CCCCC3)c3ccccc3oc2=O)c1	98*	5	10	-1	-8
CCOC(=O)c1ccc2[nH]c(C)c(C)c2c1	98*	2	5	1	-3
COC(=O)C1CCN(C(=O)C2CCC(=O)N(CCc3cccc(F)c3)C2)CC1 (stereo not drawn)	-5	-10	5	-2	0
C/C(CC(=O)Nc1ccc2c(c1)OCCO2)=N\NC(=O)COc1ccc(C)cc1	-6	7	-2	-1	-1
Cc1cccc(NCc2ccccc2O)c1	99*	6	7	0	1
O=C(CSC1=NCCS1)Nc1ccc(S(=O)(=O)N2CCCCCC2)cc1	98*	-24	-4	-1	-1
O=[N+]([O-])c1cccnc1N1CCN(c2ccc(F)cc2)CC1	98*	-4	.	1	-3
Cc1ccc2occ(C3NC(C(=O)O)CS3)c(=O)c2c1 (stereo not drawn)	98*	-4	-6	-2	-2
O=C1C2C3C=CC(O3)C2C(=O)N1N=Cc1cccc2ccccc12 (stereo not drawn)	.	-11	3	0	112*
COc1ccc(/C=C/C(=O)NCC(=O)N/N=C/c2cccs2)cc1	-4	10	1	-1	-2
Oc1ccc2ccccc2c1CNc1ccccn1	19	5	19	0	2
O=C(C1CCCCC1)N1CCN=C1SCc1cccc([N+](=O)[O-])c1	100*	27	-6	0	5
CCOC(=O)CSc1nc(Cc2ccccc2)nc2ccccc12	6	-6	8	0	.
CC(=O)Nc1ccc(S(=O)(=O)N[C@@H](C)C(=O)N2CCN(c3ccccn3)CC2)cc1	99*	16	0	0	0
O=C(CSC1=NCCN1)C1COc2ccccc2O1 (stereo not drawn)	93*	30	-3	.	-7
O=[N+]([O-])c1cc([N+](=O)[O-])c(Oc2c(F)cccc2F)cc1NN1CCCCC1	.	0	-3	-1	-4
COc1ccccc1NC(=O)C(C)Sc1nc(-c2ccccc2)cn1N (stereo not drawn)	2	-5	4	0	.
COc1ccc(C(=O)c2c(NC(C)=O)sc3c2CCN(C(=O)OC(C)(C)C)C3)cc1	16	5	-7	-1	.
C=CCn1c(=S)[nH]c2scc(-c3ccc(C)o3)c2c1=O	98*	-3	0	.	4
O=C(Nc1ccc(O)cc1)c1cc2n(n1)C(C(F)(F)F)CC(c1ccco1)N2 (stereo not drawn)	99*	1	16	0	-2
CCN(CC)c1ccc(C=Nc2ccc(N(C)C)cc2)c(O)c1	98*	-9	-4	-2	-3
CN(C)c1ccc(C2CC(=O)NC3=C2C(=O)CC(C)(C)C3)cc1 (stereo not drawn)	?	-1	5	0	-5
Cc1c(N)cccc1[N+](=O)[O-]	21	-12	.	-1	-3
CCOc1ccc2[nH]c3c(NCCOC)ncnc3c2c1	-17	.	0	0	12

Screening results deposited in PubChem BioAssay by Broad Institute.
